The record followed here is ChEMBL document CHEMBL4414545, “Beta-Glucuronidase Catalyzes Deconjugation and Activation of Curcumin-Glucuronide in Bone” (J Nat Prod, 2019).

Calls of active or inactive are those of the source. No cut-off for these calls is given here. A value given as a limit tells only on which side of the number the result lay.

For data set [1], the target named is T1, Beta-glucuronidase (Mus musculus, UniProt P12265).
T1 sequence (P12265 whole entry): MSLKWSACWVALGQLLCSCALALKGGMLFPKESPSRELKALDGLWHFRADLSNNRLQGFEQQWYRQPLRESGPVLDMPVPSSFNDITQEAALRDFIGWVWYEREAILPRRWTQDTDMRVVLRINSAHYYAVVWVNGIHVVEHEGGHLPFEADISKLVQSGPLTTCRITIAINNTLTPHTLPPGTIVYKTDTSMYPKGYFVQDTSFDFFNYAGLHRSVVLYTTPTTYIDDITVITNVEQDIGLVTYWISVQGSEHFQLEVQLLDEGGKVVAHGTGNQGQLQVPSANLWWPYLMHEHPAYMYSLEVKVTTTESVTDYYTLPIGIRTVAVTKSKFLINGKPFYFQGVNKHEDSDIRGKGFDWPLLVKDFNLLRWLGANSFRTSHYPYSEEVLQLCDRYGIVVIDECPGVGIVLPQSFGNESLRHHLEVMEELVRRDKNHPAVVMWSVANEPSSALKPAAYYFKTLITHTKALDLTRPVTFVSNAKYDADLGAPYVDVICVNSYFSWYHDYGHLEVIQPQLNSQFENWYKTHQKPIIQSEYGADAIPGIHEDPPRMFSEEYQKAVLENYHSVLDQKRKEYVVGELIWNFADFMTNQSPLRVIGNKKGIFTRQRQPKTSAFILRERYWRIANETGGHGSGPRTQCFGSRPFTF
The experiment in a line: Prodrug conversion in C57BL/6J mouse bone marrow assessed as beta-glucuronidase mediated stabilization of aglycone curcumin at 0.5 uM administered via oral gavage incubated for 30 mins followed by resuspension in sodium acetate buffer at pH 5 measured after 2 hrs in presence of saccharolactone by LC-MS analysis. Type of data set: ADME. To be noted: in vivo, pH 5, 0.5 µM.

Data set [2] addresses T2, Beta-glucuronidase (Homo sapiens, UniProt P08236).
T2 sequence (P08236 whole entry): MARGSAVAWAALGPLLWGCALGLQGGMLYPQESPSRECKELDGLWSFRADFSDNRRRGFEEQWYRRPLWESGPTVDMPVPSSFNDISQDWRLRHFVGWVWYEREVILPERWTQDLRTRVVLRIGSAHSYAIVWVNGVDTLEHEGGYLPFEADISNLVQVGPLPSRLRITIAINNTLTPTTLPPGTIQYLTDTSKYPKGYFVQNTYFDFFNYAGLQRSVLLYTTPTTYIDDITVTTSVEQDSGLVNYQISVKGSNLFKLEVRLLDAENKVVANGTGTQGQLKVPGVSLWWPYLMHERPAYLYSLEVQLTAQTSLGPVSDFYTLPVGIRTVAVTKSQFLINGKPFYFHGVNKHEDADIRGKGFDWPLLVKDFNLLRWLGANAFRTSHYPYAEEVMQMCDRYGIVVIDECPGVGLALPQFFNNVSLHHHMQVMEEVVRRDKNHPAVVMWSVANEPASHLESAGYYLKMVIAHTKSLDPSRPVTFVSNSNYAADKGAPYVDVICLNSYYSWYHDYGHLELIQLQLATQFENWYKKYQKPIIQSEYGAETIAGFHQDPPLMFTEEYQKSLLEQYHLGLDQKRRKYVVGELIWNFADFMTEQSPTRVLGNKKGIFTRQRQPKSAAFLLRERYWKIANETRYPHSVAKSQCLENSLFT
The experiment in a line: Prodrug conversion assessed as recombinant human C-terminal His6-tagged beta-glucuronidase mediated curcumin-glucuronide hydrolysis incubated for 24 hrs by LC-MS analysis. The class given is ADME. The following applies: isolated protein. The method in brief:
(§1)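 Recombinant human GUSB or α-klotho, 5 μg/mL (15 nM or 45 nM active enzyme), was incubated with curcumin-glucuronide (459 nM) for 24 h at 37°C at pH 5 in enzyme-optimized buffer. Reactions were stopped with HCl and extracted by HLB. Remaining glucuronide and formed aglycone were measured by LC/MS and expressed as % of enzyme-free control, n=3/group.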

For data set [3], the target named is T3, Klotho (Homo sapiens, UniProt Q9UEF7).
T3 sequence (Q9UEF7 whole entry): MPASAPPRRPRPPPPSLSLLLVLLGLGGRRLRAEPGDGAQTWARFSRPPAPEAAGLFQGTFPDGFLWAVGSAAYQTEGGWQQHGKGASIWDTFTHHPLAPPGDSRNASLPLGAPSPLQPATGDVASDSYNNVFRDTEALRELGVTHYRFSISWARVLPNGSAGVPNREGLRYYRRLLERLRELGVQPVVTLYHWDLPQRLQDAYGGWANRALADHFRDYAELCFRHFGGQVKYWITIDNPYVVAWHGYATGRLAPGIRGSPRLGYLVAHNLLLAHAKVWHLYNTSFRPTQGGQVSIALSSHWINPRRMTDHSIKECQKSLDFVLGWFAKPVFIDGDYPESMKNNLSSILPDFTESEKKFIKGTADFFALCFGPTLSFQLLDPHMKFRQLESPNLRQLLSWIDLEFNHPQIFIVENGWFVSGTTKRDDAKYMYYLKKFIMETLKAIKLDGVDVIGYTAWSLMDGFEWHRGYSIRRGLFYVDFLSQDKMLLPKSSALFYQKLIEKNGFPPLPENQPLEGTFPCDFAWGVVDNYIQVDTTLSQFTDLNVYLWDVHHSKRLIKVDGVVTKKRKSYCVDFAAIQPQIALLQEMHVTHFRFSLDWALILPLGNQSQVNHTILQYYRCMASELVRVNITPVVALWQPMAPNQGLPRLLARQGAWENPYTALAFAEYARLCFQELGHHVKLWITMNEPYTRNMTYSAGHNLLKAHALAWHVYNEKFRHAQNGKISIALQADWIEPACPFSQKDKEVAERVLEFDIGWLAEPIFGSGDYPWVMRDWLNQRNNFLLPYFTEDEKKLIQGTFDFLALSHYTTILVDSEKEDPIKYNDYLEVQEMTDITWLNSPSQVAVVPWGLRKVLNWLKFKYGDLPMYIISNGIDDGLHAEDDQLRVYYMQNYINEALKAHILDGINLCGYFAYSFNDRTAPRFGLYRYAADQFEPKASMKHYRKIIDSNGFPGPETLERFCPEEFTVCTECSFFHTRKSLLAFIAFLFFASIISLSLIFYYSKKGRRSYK
Put plainly: Prodrug conversion assessed as recombinant human alpha-klotho mediated curcumin-glucuronide hydrolysis incubated for 24 hrs by LC-MS analysis. The class given is ADME. In short, it runs like this:
as §1

Data set [4] concerns RAW264.7. Put plainly: Inhibition of RANKL-induced osteoclastogenesis in murine RAW264.7 cells assessed as formation of TRAP positive multinucleated osteoclasts at 30 uM pretreated for 4 hrs followed by RANKL addition measured after 72 hrs. The class given is functional, cell-based. The following applies: Mus musculus. The method in brief: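 RAW 264.7 cells, used within 10 passages, were seeded at 5×10^3/well in DMEM with 10% FBS and allowed to adhere overnight at 37°C. Cells were pretreated 4 h with aglycone curcumin or curcumin-glucuronide, then given RANKL (50 ng/mL final) for 72 h. TRAP-positive multinucleated osteoclasts were counted, n=4/group.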

For the molecule `COc1cc(/C=C/C(=O)CC(=O)/C=C/c2ccc(O[C@@H]3O[C@H](C(=O)O)[C@@H](O)[C@H](O)[C@H]3O)c(OC)c2)ccc1O`, the Drug metabolism result is on record as “Metabolite_Detected” in data set [1], over 99% in data set [2] and 75% in data set [3]. Besides, in data set [4], the inhibition result was “inactive”.
